Experiment [1] deals with HIV-1ADA. Description: EC50 assay in MDM, HIV-1 RT activity. Format: cell-based. The following applies: Human immunodeficiency virus 1, 240 h. The gist of the method:
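Human monocytes differentiated to macrophages with MCSF (1000 U/mL) for 7 days, then seeded at 0.15 × 10^6 cells/well and kept at 37 °C, 5% CO2. Cells were pretreated 2 h with test compound (0.1–1000 nM) and challenged with HIV-1ADA at MOI 0.1 for 4 h. After a PBS wash they were re-fed drug-containing medium at the same concentrations. Supernatant RT activity was read 10 days post-challenge.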

The test system of experiment [2] is HIV-1NL4–3-eGFP. In words: EC50 assay in CEM-CD4+ T-cells, HIV-1 RT activity. The following applies: Human immunodeficiency virus 1, T-cell, 240 h. It counts as cell-based.
Experiment [3] has as its system HIV-1. The following applies: no reference given; cited from earlier work.

One may read the EC50 as the midpoint of the concentration-response curve. High values mean a less potent agent, low ones a more potent agent.

The structures appear in SMILES notation.

Take `Cc1cc(/C=C/C#N)cc(C)c1Nc1ccnc(Nc2ccc(C#N)cc2)n1` [RPV, rilpivirine]: the results for the concentration for a half-maximal effect (EC50) in experiment [1] and in experiment [2] were 1.9 nM and 0.8 nM, respectively. Moreover, the “protein-adjusted 90% inhibitory concentration (PA-IC90)” value in experiment [3] was 12 ng/mL.

Values taken from publication PMC6875695 (Journal of controlled release : official journal of the …, 2019).
